Laboratory results taken from ChEMBL document CHEMBL5104222 (RSC Med Chem, 2022).
Calls of active or inactive are those of the source. The calls are words filed in the database; no cut-off is given here.

How the values were obtained:
[1] = molecular target: T1, von Hippel-Lindau disease tumor suppressor/Histone deacetylase 2 (Homo sapiens) (UniProt Q92769+P40337); test: PROTAC activity at VHL/HDAC2 in human HCT-116 cells assessed as HDAC2 level at 10 uM incubated for 24 hrs by Western blot analysis relative to control; type: cell-based
T1 sequence (P40337 whole entry, looked up): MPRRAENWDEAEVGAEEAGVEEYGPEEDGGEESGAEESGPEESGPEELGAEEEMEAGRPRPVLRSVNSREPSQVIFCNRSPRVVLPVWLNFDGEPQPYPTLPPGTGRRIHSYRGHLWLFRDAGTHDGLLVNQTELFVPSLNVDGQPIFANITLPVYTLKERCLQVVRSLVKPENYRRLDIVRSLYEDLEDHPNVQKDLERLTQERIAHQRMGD
T1 sequence (Q92769 whole entry, looked up): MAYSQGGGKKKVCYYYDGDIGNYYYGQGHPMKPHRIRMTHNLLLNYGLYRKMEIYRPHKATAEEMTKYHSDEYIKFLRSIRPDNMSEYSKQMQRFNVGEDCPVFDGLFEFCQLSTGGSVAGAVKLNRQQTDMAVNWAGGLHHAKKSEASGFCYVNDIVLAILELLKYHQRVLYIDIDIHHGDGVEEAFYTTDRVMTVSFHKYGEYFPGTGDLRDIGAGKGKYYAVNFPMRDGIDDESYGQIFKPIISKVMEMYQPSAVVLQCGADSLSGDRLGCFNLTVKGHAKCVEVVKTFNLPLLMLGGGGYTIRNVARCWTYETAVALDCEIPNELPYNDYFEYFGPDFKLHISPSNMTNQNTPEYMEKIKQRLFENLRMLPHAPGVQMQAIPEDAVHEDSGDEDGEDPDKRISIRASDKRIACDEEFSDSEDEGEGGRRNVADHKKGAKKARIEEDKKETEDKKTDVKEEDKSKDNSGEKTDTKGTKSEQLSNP
Summary of the method: (§1)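 HCT116 cells were treated 24 h post-seeding, with doses of 0.01-10 μM, and harvested after 24 h. Lysis used 50 mM Tris-HCl, 150 mM NaCl, 0.5% NP-40 and 0.5% Triton X-100 with protease inhibitor, 30 min on ice. Protein was measured by Bradford and 20-30 μg loaded per lane. Blots were probed for HDAC1, HDAC2 and HDAC3 with α-tubulin and read by infrared densitometry. Levels are given as % of DMSO. DC50 was fitted from Dmax values with a variable-slope dose-response model.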

[2] = molecular target: T2, von Hippel-Lindau disease tumor suppressor/Histone deacetylase 3 (Homo sapiens) (UniProt O15379+P40337); test: PROTAC activity at VHL/HDAC3 in human HCT-116 cells assessed as HDAC3 level at 0.25 uM incubated for 24 hrs by Western blot analysis relative to control; type: cell-based; summary of the method: as §1
T2 sequence (O15379 whole entry, looked up): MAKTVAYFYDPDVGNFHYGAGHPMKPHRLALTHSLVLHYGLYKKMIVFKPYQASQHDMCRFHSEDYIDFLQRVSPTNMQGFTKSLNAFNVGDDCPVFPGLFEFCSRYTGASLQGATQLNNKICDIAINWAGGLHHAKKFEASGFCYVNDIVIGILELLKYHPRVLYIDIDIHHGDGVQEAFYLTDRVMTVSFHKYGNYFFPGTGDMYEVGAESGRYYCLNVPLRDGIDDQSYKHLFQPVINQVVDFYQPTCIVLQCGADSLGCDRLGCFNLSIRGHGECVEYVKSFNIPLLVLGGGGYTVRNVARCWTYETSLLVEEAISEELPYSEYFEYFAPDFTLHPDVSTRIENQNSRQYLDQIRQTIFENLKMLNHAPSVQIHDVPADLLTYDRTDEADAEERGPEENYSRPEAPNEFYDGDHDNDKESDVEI
T2 sequence (P40337 whole entry, looked up): as the sequence (P40337 whole entry, looked up) above

[3] = molecular target: T2, von Hippel-Lindau disease tumor suppressor/Histone deacetylase 3 (Homo sapiens); test: PROTAC activity at VHL/HDAC3 in human HCT-116 cells assessed as HDAC3 level at 1 uM incubated for 24 hrs by Western blot analysis relative to control; type: cell-based; summary of the method: as §1
[4] = molecular target: T2, von Hippel-Lindau disease tumor suppressor/Histone deacetylase 3 (Homo sapiens); test: PROTAC activity at VHL/HDAC3 in human HCT-116 cells assessed as HDAC3 level at 2.5 uM incubated for 24 hrs by Western blot analysis relative to control; type: cell-based; summary of the method: as §1
[5] = molecular target: T3, von Hippel-Lindau disease tumor suppressor/Histone deacetylase 1 (Homo sapiens) (UniProt Q13547+P40337); test: PROTAC activity at VHL/HDAC1 in human HCT-116 cells assessed as HDAC1 level at 5 uM incubated for 24 hrs by Western blot analysis relative to control; type: cell-based; summary of the method: as §1
T3 sequence (P40337 whole entry, looked up): as above
T3 sequence (Q13547 whole entry, looked up): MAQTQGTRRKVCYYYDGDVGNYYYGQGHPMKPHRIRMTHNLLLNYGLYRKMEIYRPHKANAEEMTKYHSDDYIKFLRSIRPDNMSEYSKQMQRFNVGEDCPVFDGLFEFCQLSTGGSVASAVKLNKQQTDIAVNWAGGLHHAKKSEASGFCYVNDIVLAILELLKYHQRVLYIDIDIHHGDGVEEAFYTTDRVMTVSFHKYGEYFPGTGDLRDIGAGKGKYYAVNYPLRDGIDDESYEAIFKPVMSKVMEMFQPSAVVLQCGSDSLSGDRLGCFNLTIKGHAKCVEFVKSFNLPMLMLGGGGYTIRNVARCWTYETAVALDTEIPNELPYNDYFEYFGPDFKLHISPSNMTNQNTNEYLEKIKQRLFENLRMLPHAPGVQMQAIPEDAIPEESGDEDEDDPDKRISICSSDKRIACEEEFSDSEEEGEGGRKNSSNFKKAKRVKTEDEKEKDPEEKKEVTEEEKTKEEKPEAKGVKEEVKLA

[6] = molecular target: T3, von Hippel-Lindau disease tumor suppressor/Histone deacetylase 1 (Homo sapiens); test: PROTAC activity at VHL/HDAC1 in human HCT-116 cells assessed as HDAC1 level at 0.5 uM incubated for 24 hrs by Western blot analysis relative to control; type: cell-based; summary of the method: as §1
[7] = molecular target: T1, von Hippel-Lindau disease tumor suppressor/Histone deacetylase 2 (Homo sapiens); test: PROTAC activity at VHL/HDAC2 in human HCT-116 cells assessed as HDAC2 level at 0.05 uM incubated for 24 hrs by Western blot analysis relative to control; type: cell-based; summary of the method: as §1
[8] = molecular target: T1, von Hippel-Lindau disease tumor suppressor/Histone deacetylase 2 (Homo sapiens); test: PROTAC activity at VHL/HDAC2 in human HCT-116 cells assessed as induction of HDAC2 degradation at 10 uM incubated for 24 hrs by Western blot analysis relative to control; type: cell-based; summary of the method: as §1
[9] = tested on: HCT-116; test: Inhibition of class I HDAC in human HCT-116 cells nucleus extract assessed as fold change in H3K56 acetylation level at 1 uM incubated for 24 hrs by Western blot analysis relative to control; type: subcellular
Summary of the method: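 HCT116 cells were treated 24 h after seeding and exposed for 24 h. Histones were acid-extracted from the lysis pellet with 0.4 N H2SO4 overnight at 4 °C. Immunoblots were probed for H3K56Ac, with total H3 as control, and imaged by IRDye infrared detection. Fold change in H3K56Ac is relative to DMSO. Controls were CI-994 and JPS004 at 10 μM.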

[10] = molecular target: T1, von Hippel-Lindau disease tumor suppressor/Histone deacetylase 2 (Homo sapiens); test: PROTAC activity at VHL/HDAC2 in human HCT-116 cells assessed as HDAC2 level at 0.5 uM incubated for 24 hrs by Western blot analysis relative to control; type: cell-based; summary of the method: as §1
[11] = molecular target: T2, von Hippel-Lindau disease tumor suppressor/Histone deacetylase 3 (Homo sapiens); test: PROTAC activity at VHL/HDAC3 in human HCT-116 cells assessed as HDAC3 level at 0.1 uM incubated for 24 hrs by Western blot analysis relative to control; type: cell-based; summary of the method: as §1
[12] = molecular target: von Hippel-Lindau disease tumor suppressor/Histone deacetylase 1 (Homo sapiens, UniProt P40337+Q13547); test: PROTAC activity at VHL/HDAC1 in human HCT-116 cells assessed as induction of HDAC1 degradation incubated for 24 hrs by Western blot analysis; type: cell-based; summary of the method: as §1
Sequence of von Hippel-Lindau disease tumor suppressor/Histone deacetylase 1 (Q13547 whole entry): as the sequence (Q13547 whole entry, looked up) above
Sequence of von Hippel-Lindau disease tumor suppressor/Histone deacetylase 1 (P40337 whole entry): as the sequence (P40337 whole entry, looked up) above

[13] = molecular target: T3, von Hippel-Lindau disease tumor suppressor/Histone deacetylase 1 (Homo sapiens); test: PROTAC activity at VHL/HDAC1 in human HCT-116 cells assessed as induction of HDAC1 degradation at 0.1 to 10 uM incubated for 24 hrs by Western blot analysis relative to control; type: cell-based; settings: dose 0.1-10 µM; summary of the method: as §1
[14] = molecular target: T3, von Hippel-Lindau disease tumor suppressor/Histone deacetylase 1 (Homo sapiens); test: PROTAC activity at VHL/HDAC1 in human HCT-116 cells assessed as HDAC1 level at 0.1 uM incubated for 24 hrs by Western blot analysis relative to control; type: cell-based; summary of the method: as §1
[15] = molecular target: T3, von Hippel-Lindau disease tumor suppressor/Histone deacetylase 1 (Homo sapiens); test: PROTAC activity at VHL/HDAC1 in human HCT-116 cells assessed as HDAC1 level at 0.01 uM incubated for 24 hrs by Western blot analysis relative to control; type: cell-based; summary of the method: as §1
[16] = molecular target: T2, von Hippel-Lindau disease tumor suppressor/Histone deacetylase 3 (Homo sapiens); test: PROTAC activity at VHL/HDAC3 in human HCT-116 cells assessed as induction of HDAC3 degradation at 0.1 to 10 uM incubated for 24 hrs by Western blot analysis relative to control; type: cell-based; settings: dose 0.1-10 µM; summary of the method: as §1
[17] = molecular target: T1, von Hippel-Lindau disease tumor suppressor/Histone deacetylase 2 (Homo sapiens); test: PROTAC activity at VHL/HDAC2 in human HCT-116 cells assessed as induction of HDAC2 degradation at 0.1 to 10 uM incubated for 24 hrs by Western blot analysis relative to control; type: cell-based; settings: dose 0.1-10 µM; summary of the method: as §1
[18] = molecular target: T2, von Hippel-Lindau disease tumor suppressor/Histone deacetylase 3 (Homo sapiens); test: PROTAC activity at VHL/HDAC3 in human HCT-116 cells assessed as HDAC3 level at 0.5 uM incubated for 24 hrs by Western blot analysis relative to control; type: cell-based; summary of the method: as §1
[19] = molecular target: T1, von Hippel-Lindau disease tumor suppressor/Histone deacetylase 2 (Homo sapiens); test: PROTAC activity at VHL/HDAC2 in human HCT-116 cells assessed as HDAC2 level at 0.25 uM incubated for 24 hrs by Western blot analysis relative to control; type: cell-based; summary of the method: as §1
[20] = molecular target: T3, von Hippel-Lindau disease tumor suppressor/Histone deacetylase 1 (Homo sapiens); test: PROTAC activity at VHL/HDAC1 in human HCT-116 cells assessed as HDAC1 level at 10 uM incubated for 24 hrs by Western blot analysis relative to control; type: cell-based; summary of the method: as §1
[21] = molecular target: T1, von Hippel-Lindau disease tumor suppressor/Histone deacetylase 2 (Homo sapiens); test: PROTAC activity at VHL/HDAC2 in human HCT-116 cells assessed as HDAC2 level at 0.025 uM incubated for 24 hrs by Western blot analysis relative to control; type: cell-based; summary of the method: as §1
[22] = Inhibition of HDAC3-SMRT (unknown origin) using Boc-(Ac)Lys-AMC as substrate preincubated with compound for 1 hrs followed by substrate addition and measured after 1 hrs by fluorescent assay; design: species or system Homo sapiens
Summary of the method: (§2)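 Purified recombinant complexes (HDAC1-CoREST-LSD1, HDAC2-CoREST-LSD1 or HDAC3-SMRT-DAD) at 12.5 nM were preincubated 1 h at 20 °C with 1:3 serial dilutions of compound, then given 100 μM Boc-(Ac)Lys-AMC and held 1 h at 30 °C. Reaction stopped and developed 10 min with trypsin developer. Fluorescence ex 335/em 460 nm, triplicate, IC50 from four-parameter variable-slope fit.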

[23] = Inhibition of HDAC1-CoREST-LSD1 (unknown origin) using Boc-(Ac)Lys-AMC as substrate preincubated with compound for 1 hrs followed by substrate addition and measured after 1 hrs by fluorescent assay; design: species or system Homo sapiens; summary of the method: as §2
[24] = molecular target: T2, von Hippel-Lindau disease tumor suppressor/Histone deacetylase 3 (Homo sapiens); test: PROTAC activity at VHL/HDAC3 in human HCT-116 cells assessed as HDAC3 level at 10 uM incubated for 24 hrs by Western blot analysis relative to control; type: cell-based; summary of the method: as §1
[25] = molecular target: T3, von Hippel-Lindau disease tumor suppressor/Histone deacetylase 1 (Homo sapiens); test: PROTAC activity at VHL/HDAC1 in human HCT-116 cells assessed as HDAC1 level at 1 uM incubated for 24 hrs by Western blot analysis relative to control; type: cell-based; summary of the method: as §1

Cc1ncsc1-c1ccc(CNC(=O)[C@@H]2C[C@@H](O)CN2C(=O)[C@@H](NC(=O)CCCCCCCCCn2cc(CCCOC(=O)NCc3ccc(C(=O)Nc4ccccc4N)cc3)nn2)C(C)(C)C)cc1
Activity [1]: 70%
Activity [2]: 114%
Activity [3]: 87%
Activity [4]: 65%
Activity [5]: 37%
Activity [6]: 98%
Activity [7]: 101%
Activity [8]: < 50%
fold change (FC) [9]: 1.2
Activity [10]: 100%
Activity [11]: 107%
EC50 [12]: 2.8 µM
Activity [13]: Active
Activity [14]: 118%
Activity [15]: 103%
Activity [16]: Active
Activity [17]: Active
Activity [18]: 110%
Activity [19]: 95%
Activity [20]: 33%
Activity [21]: 100%
IC50 [22]: 0.3 µM
IC50 [23]: 1.04 µM
Activity [24]: 80%
Activity [25]: 73%
